Source: publication PMC6078096 (Environmental toxicology and pharmacology, 2018)
Counter-ions that a name gives are not always drawn.

Legend:
[1] = circulating steroid in humans; ref White and Porterfield, 2013; cited from earlier work
[2] = metabolite in human plasma; ref Quinete et al., 2017; cited from earlier work
[3] = biological target: T1, human estrogen sulfotransferase (SULT1E1) (Homo sapiens, UniProt P49888); assay: Inhibition of SULT1E1-catalyzed sulfation of [3H]estradiol; assay type: biochemical; details: 7.0 nM estradiol
T1 sequence (P49888 1-294): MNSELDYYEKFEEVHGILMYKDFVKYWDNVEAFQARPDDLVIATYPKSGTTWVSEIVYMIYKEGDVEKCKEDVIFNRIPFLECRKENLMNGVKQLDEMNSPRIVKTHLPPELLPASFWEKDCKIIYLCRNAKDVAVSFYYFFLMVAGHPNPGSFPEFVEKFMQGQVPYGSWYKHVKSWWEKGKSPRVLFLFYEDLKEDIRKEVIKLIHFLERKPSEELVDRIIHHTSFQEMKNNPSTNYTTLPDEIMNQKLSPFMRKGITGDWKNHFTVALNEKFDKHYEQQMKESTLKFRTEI
In short: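 Purified recombinant human enzyme expressed in E. coli BL21(DE3). Test compound added in ethanol at 0.01–10,000 nM. Equilibrated 3 min at 37 °C, started with 3.0 ng enzyme, run 4 min. Stopped with Tris-HCl pH 8.7 plus chloroform. Aqueous [3H]estradiol-3-sulfate counted by scintillation. Triplicates. IC50 fitted from % of control rate.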

C[C@]12CC[C@H](O)CC1=CC[C@@H]1[C@@H]2CC[C@]2(C)C(=O)CC[C@@H]12 [DHEA, dehydroepiandrosterone]
half-life [1]: 0.25 to 0.5 h

Oc1ccc(-c2ccc(Cl)cc2Cl)cc1Cl [4’-OH-PCB 25, 2,3’,4-trichloro-4’-hydroxybiphenyl]
estimated half-life in human plasma [2]: 6.5 years

O=S(=O)(O)Oc1ccc(-c2ccc(Cl)cc2Cl)cc1Cl [4’-PCB 25 Sulfate, 2,3’,4-trichloro-4’-biphenylsulfate]
IC50 value for SULT1E1, fold greater than the estradiol concentration [3]: over 50 fold

C[C@]12CC[C@H](OS(=O)(=O)O)CC1=CC[C@@H]1[C@@H]2CC[C@]2(C)C(=O)CC[C@@H]12 [DHEA-sulfate, dehydroepiandrosterone sulfate]
half-life [1]: 7 to 10 h

Oc1ccc(-c2ccc(Cl)cc2)cc1 [4’-OH-PCB 3, 4-chloro-4’-hydroxybiphenyl]
fold higher IC50 value for SULT1E1 than 4-OH-PCB 11 and 4’-OH PCB 25 [3]: ~200 fold
